In ChEMBL document CHEMBL1138635, “Myxopyronin B analogs as inhibitors of RNA polymerase, synthesis and biological evaluation” (Bioorg Med Chem Lett, 2004):
≈ marks a conversion by molar mass, not a printed value.

What was measured:
[1] = system: Escherichia coli; assay: Minimum inhibitory concentration against Escherichia coli; assay type: functional
Outline: (§1)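 Growth inhibition by serial dilution. MIC reported in µg/mL as the average of triplicate measurements.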

[2] = system: Escherichia coli; assay: Minimum inhibitory concentration against Escherichia coli (Tol C); assay type: functional; outline: as §1
[3] = system: Staphylococcus aureus; assay: Minimum inhibitory concentration against Staphylococcus aureus; assay type: functional; outline: as §1
[4] = biological target: DNA-directed RNA polymerase subunit beta (Escherichia coli K-12, UniProt P0A8V2); assay: In vitro inhibitory activity against RNA polymerase of Escherichia coli
Outline: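 E. coli RNAP activity measured by a nucleotide-coupled assay that links pyrophosphate release to NADPH. NADPH was read by fluorescence (emission ~440 nm) instead of absorbance at 340 nm. IC50 was determined; for weak inhibitors, percent inhibition at 10 µM was reported instead. Selected compounds were also tested by radiolabeled nucleotide incorporation into RNA.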

[5] = biological target: DNA-directed RNA polymerase subunit beta (Escherichia coli K-12) (UniProt P0A8V2); assay: In vitro percent inhibition against RNA polymerase of Escherichia coli in nucleotide coupled NADPH/pyrophosphate release assay at 10 uM; assay type: functional
Outline: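 E. coli RNA polymerase activity measured in a nucleotide-coupled NADPH/pyrophosphate release assay. NADPH was read by fluorescence (emission ~440 nm) rather than absorbance at 340 nm. For weaker inhibitors, percent inhibition was recorded at 10 µM instead of an IC50.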

Chain of DNA-directed RNA polymerase subunit beta (Escherichia coli K-12) (P0A8V2 whole entry, looked up): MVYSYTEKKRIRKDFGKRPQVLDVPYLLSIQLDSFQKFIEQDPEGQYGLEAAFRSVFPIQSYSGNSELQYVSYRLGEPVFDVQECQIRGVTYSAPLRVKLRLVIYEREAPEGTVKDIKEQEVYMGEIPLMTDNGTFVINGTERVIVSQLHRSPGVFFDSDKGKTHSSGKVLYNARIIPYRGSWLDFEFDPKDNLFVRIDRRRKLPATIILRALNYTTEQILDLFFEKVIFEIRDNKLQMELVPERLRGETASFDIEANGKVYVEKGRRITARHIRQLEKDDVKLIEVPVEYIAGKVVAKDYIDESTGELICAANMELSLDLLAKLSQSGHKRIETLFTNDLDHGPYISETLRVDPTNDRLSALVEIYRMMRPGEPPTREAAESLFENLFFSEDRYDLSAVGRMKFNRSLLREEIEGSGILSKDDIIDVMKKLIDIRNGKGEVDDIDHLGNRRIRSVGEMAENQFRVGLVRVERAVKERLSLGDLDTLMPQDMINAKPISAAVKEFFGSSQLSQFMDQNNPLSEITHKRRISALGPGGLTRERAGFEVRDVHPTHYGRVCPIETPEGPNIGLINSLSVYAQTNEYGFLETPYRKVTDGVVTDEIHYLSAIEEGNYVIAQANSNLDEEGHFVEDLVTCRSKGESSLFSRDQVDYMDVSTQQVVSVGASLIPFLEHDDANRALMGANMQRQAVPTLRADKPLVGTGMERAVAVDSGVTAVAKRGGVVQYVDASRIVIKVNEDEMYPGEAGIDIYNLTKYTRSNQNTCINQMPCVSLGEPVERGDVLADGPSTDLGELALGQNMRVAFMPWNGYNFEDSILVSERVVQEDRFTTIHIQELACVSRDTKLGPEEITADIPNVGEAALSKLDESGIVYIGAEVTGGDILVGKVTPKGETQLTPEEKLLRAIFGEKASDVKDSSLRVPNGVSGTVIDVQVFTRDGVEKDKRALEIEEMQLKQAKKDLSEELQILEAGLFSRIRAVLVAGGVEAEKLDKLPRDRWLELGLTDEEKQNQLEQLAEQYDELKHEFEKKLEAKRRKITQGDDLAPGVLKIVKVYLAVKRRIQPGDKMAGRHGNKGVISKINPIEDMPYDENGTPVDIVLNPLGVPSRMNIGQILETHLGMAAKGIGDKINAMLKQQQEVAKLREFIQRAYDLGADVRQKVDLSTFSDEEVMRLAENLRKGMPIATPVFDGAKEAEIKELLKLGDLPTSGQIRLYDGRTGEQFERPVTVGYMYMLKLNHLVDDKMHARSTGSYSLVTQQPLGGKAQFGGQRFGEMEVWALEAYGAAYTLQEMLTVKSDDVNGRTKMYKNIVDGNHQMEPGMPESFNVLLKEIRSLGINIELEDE
Chain of DNA-directed RNA polymerase subunit beta (P0A8V2 whole entry): as the sequence (P0A8V2 whole entry, looked up) above

MIC [1] [µg/mL] | MIC [2] [µg/mL] | MIC [3] [µg/mL] | inhibition [5] [%] | Structure (SMILES) | IC50 [4] [µM]
> 64 | > 64 | > 64 | < 20 | CCCC/C(C)=C/C=C(\C)C(=O)c1c(O)cc(C(C)CC/C=C/C(=O)OC)oc1=O (centres undefined) | 
> 64 | > 64 | > 64 | < 20 | CCC(=O)c1c(O)cc(C(C)CC/C=C/NC(=O)OC)oc1=O (centres undefined) | 
> 64 | > 64 | > 64 | < 20 | CCCC/C(C)=C/C=C(\C)C(=O)c1c(O)cc(C(C)CC/C=C/NC(=O)OCCN(C)C)oc1=O (centres undefined) | 
> 64 | > 64 | > 64 | < 20 | CCCC/C(C)=C/C=C(\C)C(=O)c1c(O)cc(C(C)CC/C=C/NC(=O)OCCN2CCOCC2)oc1=O (centres undefined) | 
> 64 | 32 (≈ 76.6 µM) | 64 (≈ 153 µM) | 70 | CCCC/C(C)=C/C=C/C(=O)c1c(O)cc(C(C)CC/C=C/NC(=O)OC)oc1=O (centres undefined) | 
> 64 | > 64 | > 64 | < 20 | CCCC/C(C)=C/CNC(=O)c1c(O)cc(C(C)CC/C=C/NC(=O)OC)oc1=O (centres undefined) | 
> 64 | > 64 | > 64 | < 20 | CCCC/C(C)=C/C=C(\C)C(=O)c1c(O)cc(C(C)CCCC=O)oc1=O (centres undefined) | 

More lines, now with the values behind:

Structure (SMILES) | MIC [1] [µg/mL] | MIC [2] [µg/mL] | MIC [3] [µg/mL] | inhibition [5] [%] | IC50 [4] [µM]
CCCC/C(C)=C\C=C(\C)C(=O)c1c(O)cc(C(C)CC/C=C/NC(=O)OC)oc1=O (centres undefined) | > 64 | 16 (≈ 37.1 µM) | 16 (≈ 37.1 µM) |  | 2.5
CCCC/C(C)=C/C=C(\C)C(=O)c1c(O)cc(C(C)CC/C=C\NC(=O)OC)oc1=O (centres undefined) | > 64 | 4 (≈ 9.27 µM) | 4 (≈ 9.27 µM) |  | 1.26
CCCC/C=C/C=C(\C)C(=O)c1c(O)cc(C(C)CC/C=C/NC(=O)OC)oc1=O (centres undefined) | > 64 | 2 (≈ 4.79 µM) | 16 (≈ 38.3 µM) |  | 1.04
CCCC/C(C)=C/C=C(\C)C(=O)c1c(O)cc(C(C)Cc2ccc(NC(=O)OC)cc2)oc1=O (centres undefined) | > 64 | > 64 | > 64 | < 20 | 
CCCC/C(C)=C/C=C(\C)C(=O)c1c(O)cc(CCC/C=C/NC(=O)OC)oc1=O [DESMETHYL MYXOPYRONIN B] | > 64 | 1 (≈ 2.4 µM) | 4 (≈ 9.58 µM) |  | 0.34
CCCC/C(C)=C/C=C(\C)C(=O)c1c(O)cc(C(C)CCCCNC(=O)OC)oc1=O (centres undefined) | > 64 | 8 (≈ 18.5 µM) | 64 (≈ 148 µM) |  | 4
CCCC/C(C)=C/C=C(\C)C(=O)c1c(OC)cc(C(C)CC/C=C/NC(=O)OC)oc1=O (centres undefined) | > 64 | > 64 | > 64 |  | 4.2
CCCC/C(C)=C/C=C(\C)C(=O)c1c(O)cc(C(C)CC/C=C/NC(=O)OC)oc1=O (centres undefined) | > 64 | 2 (≈ 4.63 µM) | 1 (≈ 2.32 µM) |  | 0.92
CCCC/C(C)=C/C=C(\C)C(=O)c1c(O)cc(C(C)Cc2cccc(NC(=O)OC)c2)oc1=O (centres undefined) | > 64 | > 64 | > 64 | < 20 | 
